Screening results: PubChem, Broad Institute
This is a sample that favours compounds with a hit; in the whole collection about 2.9% have one here.
SIRT5 inh: inhibitors of human sirtuin-5 desuccinylase; Purified SirT5, succinyl-peptide AMC, trypsin-coupled fluorescence; AID 652115; 330,000 compounds, 1.1% hits; inhibition, % at 15 µM; Q9NXA8; in the data active means inhibition above about 15%; inconclusive means no clear call, values can overlap the other calls
Target sequence (Q9NXA8 whole entry, looked up): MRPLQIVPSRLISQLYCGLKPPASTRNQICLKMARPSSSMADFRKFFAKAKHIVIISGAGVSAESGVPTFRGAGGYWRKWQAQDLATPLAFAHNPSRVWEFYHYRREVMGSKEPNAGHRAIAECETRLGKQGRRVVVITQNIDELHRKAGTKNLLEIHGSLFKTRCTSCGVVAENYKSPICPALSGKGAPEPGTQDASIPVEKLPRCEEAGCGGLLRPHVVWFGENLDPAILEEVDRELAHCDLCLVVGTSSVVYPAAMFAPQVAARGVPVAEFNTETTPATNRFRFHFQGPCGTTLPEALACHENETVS
S100A4 inh HTS: blocks human S100A4 binding to myosin IIA peptide; S100A4/TAMRA-MyoIIA peptide fluorescence polarization; P26447; AID 652163; inhibition, % at 10.7 µM; 360,000 compounds, 0.14% hits;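 active means mean inhibition of at least 70% across replicates, with every replicate also reaching that level; inconclusive means mean inhibition reaches 70% but some replicates fall short; inactive means mean inhibition below 70%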
Target sequence (P26447 whole entry, looked up): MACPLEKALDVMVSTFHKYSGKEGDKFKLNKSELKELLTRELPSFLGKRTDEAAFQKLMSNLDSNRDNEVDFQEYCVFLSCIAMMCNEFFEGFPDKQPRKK
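Test system: S100A4 monomer protein. Medium: HEPES buffer with Ca2+, pH 7.2. Reagent: fluorescent myosin IIA peptide, 5 nM. Compound dosing: single-point compound testing. Timing: 5 min between mix addition and reading. Benchmarks: DMSO neutral and TFP positive wells.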
PGC1a acetyl inh: modulators of PGC1a acetylation | U2OS PGC1a acetylation, AlphaScreen anti-acetyl-lysine; with virally co-expressed GCN5 acetyltransferase | inhibition, % at 15.6 µM | 350,000 compounds, 0.17% hits;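 active means every replicate shows inhibition of at least 40%; inconclusive means mean inhibition at least 40% but some replicate below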;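 further: 0% = neutral control wells and 100% = positive control wells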
Statin myotox sup: protects C2C12 myotubes from simvastatin toxicity. AID 602340. ATP luminescence, 48 h; scaled: DMSO 0, geranylgeraniol control 100. rescue of ATP level, % at 7.49 µM. 330,000 compounds, 0.78% hits;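 active means mean ATP rescue above about 67%, or every replicate alone reaching that limit, limit read from the data, passing the limit was not always enough; inconclusive means no clear call, values can overlap the other calls; inactive means mean under the limit and some replicate under it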;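 further: myotubes were challenged with 10 µM simvastatin during compound exposure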
DENV2 CPE: protects cells from dengue virus 2 cytopathic effect; DENV2-infected cells, cytopathic effect rescue, plate reader; CPE inhibition, % at 9.99 µM; 350,000 compounds, 1.7% hits; AID 651640; in the data active means CPE inhibition above about 20%, passing the limit was not always enough; inconclusive means no clear call, values can overlap the other calls; tested in BHK-21 cells;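 further: 0% = median of neutral control wells and 100% = median of positive control wells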
Starred values were filed as active, the others as inactive; ? = inconclusive; . = no result given; ! = not confirmed by another sample.

SMILES	SIRT5 inh	S100A4 inh HTS	PGC1a acetyl inh	Statin myotox sup	DENV2 CPE
O=C(O)c1c2c(nc3ccccc13)/C(=C/c1ccccc1[N+](=O)[O-])CCC2	-3	-3	-2	39	-1
C[C@@H]1CN([C@H](C)CO)C(=O)c2cc(NC(=O)Cc3cn(C)c4ccccc34)ccc2O[C@@H]1CN(C)Cc1ccncc1	-1	3	3	-20	-4
COc1cccc(C(=O)NNC(=O)C2CC(C)=C(C)CC2C(=O)O)c1 (stereo unspecified)	.	.	-1	99*	.
CN=C1SC(CC(=O)Nc2sc(C)c(C)c2C(=O)OC)C(=O)N1C (stereo unspecified)	.	.	0	-11	.
CN(C(=O)c1ccc(NC(=O)Cc2ccc(NC(=O)C3CCN(C(=O)CCc4ccccc4)CC3)cc2)cc1)C1CC1	8	1	-7	160*	-23
C[C@@H]1CN([C@H](C)CO)S(=O)(=O)c2ccc(/C=C/c3ccccc3)cc2O[C@H]1CN(C)Cc1ccccc1	23*	54	-27	-11	4
COc1cccc(CN2[C@H](CO)[C@H](c3ccccc3)C23CN(C(=O)C2CC2)C3)c1	2	-19	-17	.	2
Nc1cc(Oc2cccnc2)cc([N+](=O)[O-])c1	.	7	-1	.	-2
CO[C@@H]1CC[C@H]2CCOc3c(C#N)cccc3C(=O)N(C)C[C@H](C)C(=O)N(C)C[C@H]1O2	13	122*	7	1	-5
COCCCN1C(=O)[C@@]2(Cc3ccccc31)c1ccccc1C(=O)N(Cc1ccccc1)[C@H]2c1ccc(CO)cc1	-3	5	-7	.	23*
COc1ccc(S(=O)(=O)Nc2ccc3c(c2)C(=O)N([C@@H](C)CO)C[C@H](C)[C@H](CN(C)Cc2ccc(C(=O)Nc4ccccc4N)cc2)O3)cc1	.	5	11	.	23*
O=C1NN(c2ccccc2)C(=O)/C1=C\c1ccc(-c2cc([N+](=O)[O-])ccc2O)o1	18*	-5	-3	4	6
Nc1cccc2c(O)cccc12	0	-2	.	.	32*
Cc1ccc(S(=O)(=O)Nc2ccc3c(c2)CC(=O)N([C@@H](C)CO)C[C@H](C)[C@@H](CN(C)Cc2ccc(C(F)(F)F)cc2)O3)cc1	.	.	0	40	.
CCCNC(=O)N[C@H]1CC[C@@H](CCn2cc(C3CCCC3)nn2)O[C@H]1CO	-2	.	-3	-11	-1
O=C(CCNC(=O)OCC1c2ccccc2-c2ccccc21)NOCc1ccccc1	-3	6	-5	3	29*
Cc1ccc(-c2ccc3c(c2)O[C@@H](CN(C)C(=O)Nc2ccc(F)cc2)[C@@H](C)CN([C@H](C)CO)S3(=O)=O)cc1	4	-2	-5	-67	-10
C[C@H](CO)N1C[C@H](C)[C@H](CN(C)Cc2cccc(F)c2)Oc2ncc(C#C[C@@H](C)O)cc2C1=O	24*	-2	-5	3	18
CCNC(=O)[C@@H]1[C@@H](CO)[C@@H]2Cn3c(ccc(-c4ccccc4)c3=O)[C@@H]2N1C(=O)Cc1cccnc1	-18	20	.	-4	9
COc1ccc(NC(=O)N(C)C[C@H]2Oc3c(NC(=O)NC(C)C)cccc3C(=O)N([C@H](C)CO)C[C@@H]2C)cc1	-3	-3	-20	96*	1
Cc1noc(C)c1S(=O)(=O)Nc1ccc2c(c1)C(=O)N([C@H](C)CO)C[C@H](C)[C@@H](CN(C)C(=O)Nc1ccc(F)cc1)O2	.	.	-15	41	.
CCOc1ccccc1NC(=O)C1CCCN(S(=O)(=O)c2ccc(OC)c(C)c2)C1 (stereo unspecified)	.	.	-8	122*	.
Cc1ccccc1S(=O)(=O)N[C@H]1CC[C@@H](CCn2cc(-c3ccccc3)nn2)O[C@H]1CO	7	-1	0	0	4
Cn1c(SCc2ccc(C#N)cc2)nnc1-c1ccccc1	21*	-2	.	8	.
CN(C)c1ccnc2sc(C(=O)c3ccc(Br)cc3)c(N)c12	6	-2	.	.	-1
SMILES	SIRT5 inh	S100A4 inh HTS	PGC1a acetyl inh	Statin myotox sup	DENV2 CPE
COc1ccc(NC(=O)C2C(c3ccc4c(c3)OCO4)=Nc3ccccc3N2C(C)=O)cc1 (stereo unspecified)	0	1	.	.	27*
COc1ccc2ccccc2c1-c1c(OC)ccc2ccccc12	-2	23	11	.	26*
C/C(=N\OCC(=O)Nc1ccc(OC(F)(F)F)cc1)c1ccc2c(c1)OCCO2	1	1	13	2	108*
CC(=O)N1C=CN(C(C)=O)C(c2cn(C)c3ccccc23)C1c1cn(C)c2ccccc12 (stereo unspecified)	.	.	6	115*	.
COc1ccc(S(=O)(=O)Nc2ccc3c(c2)[C@H]2C[C@H](CC(=O)N(C)C)O[C@H](CO)[C@H]2O3)cc1	13	-11	-4	-8	-4
CCCC#Cc1ccc([C@H]2[C@H](CO)N3CCCCN(CC4CCOCC4)C[C@@H]23)cc1	5	?	-11	-5	56*
CN1c2ccc(-c3ccc(F)cc3)cc2[C@@H]2[C@@H](CCN2C(=O)c2ccncc2)[C@H]1CO	-4	1	-29	13	-5
CCNc1c([N+](=O)[O-])c(=O)n(CC)c2ccccc12	-3	-2	0	.	-1
Cc1ccccc1S(=O)(=O)N(C)C[C@H]1OCc2ccccc2-c2c(n(C)c3ccccc23)C(=O)N([C@H](C)CO)C[C@H]1C	16*	4	-9	?	-5
COc1cccc(NC(=O)N2CC(=O)N3[C@H](C2)[C@H](c2ccc(C#CCC4CCCC4)cc2)[C@@H]3CO)c1	25*	9	-11	.	15
CN(Cc1cn(Cc2ccccc2)nn1)C1CN(Cc2cn(Cc3ccccc3)nn2)S(=O)(=O)C1 (stereo unspecified)	-1	2	.	.	-7
COc1cc(S(=O)(=O)Nc2ccc(C)cc2)ccc1N=Cc1c(C)[nH]n(-c2ccc(C)cc2)c1=O	-2	1	.	.	-4
O=C(CCN1CCCCC1)NCC[C@@H]1CC[C@@H](NS(=O)(=O)c2cccc(Cl)c2)[C@@H](CO)O1	-2	-3	6	-6	2
Cc1nnc(SC(C)C(=O)Nc2ncc(Cl)cc2Cl)n1Cc1ccccc1 (stereo unspecified)	.	.	23	.	.
C/C=C/c1ccc([C@H]2[C@@H](CO)N(C(=O)CN(C)C)[C@H]2CN(C)C(C)=O)cc1	4	.	.	.	-5
C[C@@H]1CN([C@H](C)CO)C(=O)c2cccc(NC(=O)Nc3ccc4c(c3)OCO4)c2O[C@@H]1CN(C)C	-4	-2	6	1	-9
Cc1ccc(S(=O)(=O)N(C)C[C@@H]2OCCCC[C@H](C)Oc3ccc(NS(=O)(=O)c4ccc(F)cc4)cc3C(=O)N([C@@H](C)CO)C[C@@H]2C)cc1	20*	0	-9	-6	2
COc1ccc(S(=O)(=O)N(C)C[C@H]2Oc3ccc(NS(=O)(=O)c4ccccc4)cc3CC(=O)N([C@H](C)CO)C[C@@H]2C)cc1	17*	0	1	-14	-16
CCOC(=O)N1CCC(NC(=O)Cn2nc(-c3ccccc3)ccc2=O)CC1	18*	-1	0	-4	-3
